Test results taken from the EternaBench riboswitch data.

System: MS2 coat protein
Experiment: apparent Kd, MS2 coat protein; higher = weaker binding; RNA-MaP array; tryptophan 2.4 mM where present
How it was run: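 Two titrations, one without ligand and one with constant ligand, were run with SNAP-549-labelled MS2 coat protein from 0.7 or 1.5 nM, doubling to 3 µM. The targets were designs transcribed by stalled E. coli RNA polymerase on Illumina sequencing-chip clusters, in 100 mM Tris-HCl pH 7.5, 80 mM KCl, 4 mM MgCl2, BSA, DTT, yeast tRNA and Tween-20. The apparent Kd is the median of filtered per-cluster binding-curve fits, with green signal normalised to red-channel RNA signal and control-cluster median Fmax.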

[1] = designed as: ON switch for tryptophan, no ligand
[2] = ligand present: tryptophan, designed as: ON switch for tryptophan
[3] = designed as: OFF switch for tryptophan, no ligand
[4] = ligand present: tryptophan, designed as: OFF switch for tryptophan

| Sequence | apparent Kd [1] [nM] | apparent Kd [2] [nM] | apparent Kd [3] [nM] | apparent Kd [4] [nM] |
| --- | --- | --- | --- | --- |
| UGGUACUAGGCGGCCGCCACUGGGAGAUACAUGAGGAUCACCCAUGUUUAAUGCCGAGAGGCAACUAGGACCGGGCCUAGUACAU | 117 | 26.5 | – | – |
| AAUGCCGGAUCGGCCGCCACUGGUUGGCUCUGUGUACAUGAGGAUCACCCAUGUCCAUCCCAAACCAGGACCGGGAUCUUUGUGU | 13.1 | 8.83 | – | – |
| AAAAUAAUGGCGGCCGCCACUAACUCAUAUACAUCAUGUACAUGAGGAUCACCCAUGUAGGUGUAUAGGACCGGGCCAUAAUUAA | – | – | 18.6 | 25.6 |
| GGAUUCGGCACGGCCGCCACUGCGGUGGUGUGACAUGAGGAUCACCCAUGUUGUCAUGCGGCCCUUAGGACCGGGUGGCGUUUCC | – | – | 49.7 | 63.7 |
| UGUACCAUGUCGGCCGCCACUCAUGAUAAACAUGAGGAUCACCCAUGUAGCGUCAAAGACGCUAUGAGGACCGGGACAUGGUACU | 35 | 12.2 | – | – |
| ACAUGAGGAUCACCCAUGUGUGUAAAUCCUCGAGGACCGGUACGGCCGCCACUCGAACGAGUGUAAGAUGAAUGUUACAUUCAUC | 105 | 38.3 | – | – |
| CUACAUUUGUAGAAACCGGUCAACAAUAUUCGAGGACCGGUACGGCCGCCACUCGUAUAAUUUAAUACAUGAGGAUCACCCAUGU | 14.8 | 15.9 | – | – |
| GGGUACAUCACGGCCGCCACUCAUGUAAAUACAUGAGGAUCACCCAUGUCGAUGGAGACAUCGGAGAGGACCGGGUGAUGUACCG | 338 | 272 | – | – |
| ACUCGACCAUCAGCCAUUUGUGAAUCACGGCGAGGACCGGUACGGCCGCCACUCGACAUGAGGAUCACCCAUGUAAGACCGGUGU | – | – | 25.8 | 50.3 |
| UACAUGAGGAUCACCCAUGUAUAACCGGUACGAGGACCGGUACGGCCGCCACUCGAAACAUGAGGAUCACCCAUGUGCUACUAUU | 34.5 | 35.6 | – | – |
| GGCUUCAACUCGGCCGCCACUGGUGAUCCUCAUGUACAUGAGGAUCACCCAUGUACAUGAGACUACAGGACCGGGAGAUCAGCAA | 8.34 | 7.7 | – | – |
| CGCCACUCGAGUGAUCCUCACGAGUGGCUACGAGGACCGGUACGGCCGCCACUCGAAUUAACAUGAGGAUCACCCAUGUAAUCCA | 86.3 | 62.5 | – | – |
| UCAGAUGAGGCGGCCGCCACUCGCGGAUAACGAUAGAUUAACAUGAGGAUCACCCAUGUGUCAUGGAGGACCGGGCCCAUGACAU | 27.9 | 23.7 | – | – |
| GCGGACAUGAGGAUCACCCAUGUAAAUCCUCGAGGACCGGUACGGCCGCCACUCGAACGAGUGGCACGCGAGUGCGCACUCGCGU | 24.7 | 25.4 | – | – |
| UUCAGCUAGUCGGCCGCCACUACAUGAGGAUCACCCAUGUAAUCCUAACACUGCUUCGGCAGUGGUAGGACCGGGACUAGCUGAG | – | – | 10.6 | 17.1 |
| UAUCGUCAGACGGCCGCCACUAGAACAUGAGGAUCACCCAUGUACUAGUGGCAUACCUCAUGAACUAGGACCGGGUCUGACGAAU | – | – | 9.33 | 9.25 |
| GUGCUGGUAUCGGCCGCCACUGUAACAUGACAUCCCAGGGCCGACAUGAGGAUCACCCAUGUUAACAGGACCGGGAUAUCAACGA | – | – | 14.2 | 25.4 |
| GUUGAGACCUCGGCCGCCACUCGCCAUGAGGAUCUCCCAUGUAACAUGAGGAUCACCCAUGUACUGAGGACCGGGAGGUCCUUGU | 12.4 | 21.6 | – | – |
| ACAUGAGGAUCACCCAUGUCAUGAGGUUCACGAGGACCGGUACGGCCGCCACUCGGGCUUCGGAUCACGGAUGUACAUGAUGAUC | 84 | 51.6 | – | – |
| GCAUCCUAGUCGGCCGCCACUGCAUGUAGUUUUGCUACAUGGAAACAUGAGGAUCACCCAUGUAGCAGGACCGGGACUAGGAUGC | 27.5 | 11.5 | – | – |
| CCGUUCUCUGCGGCCGCCACUCAAGGAGCUACAUAGCUCCUAGACAUGAGGAUCACCCAUGUCGCGAGGACCGGGUAGAUUCUCC | 49.5 | 33.2 | – | – |
| GCUACAUGAGGAUCACCCAUGUAUGCGAGCCGAGGACCGGUACGGCCGCCACUCGCUUAACAUGAGGAUCACCCAUGUUGCUCGC | 24 | 14.8 | – | – |
| AAACAUGAGGAUCACCCAUGUUCUCCUGUCCGAGGACCGGUACGGCCGCCACUCGGUUCUCGGGAGGAUGGUCAAAGACUAUCCA | 13.7 | 13.6 | – | – |
| AUUCAUGAAAACAUGACAUGAGGAUCACUCCGAGGACCGGUACGGCCGCCACUCGCGAGGAGGCACAUGAGGAUCACCCAUGUUA | 114 | 82.8 | – | – |
| AAUAACAUGAGGAUCACCCAUGUAAGUAAACGAGGACCGGUACGGCCGCCACUCGAAUAAAUAAAGUACCGGUAAGAUCCAGGGA | 14.8 | 16.8 | – | – |
